Measured values taken from ChEMBL document CHEMBL1131197, “5'-substituted adenosine analogs as new high-affinity partial agonists for the adenosine A1 receptor” (J Med Chem, 1998).

Key:
Adenosine receptor A1 [1] = biological target: T1, Adenosine receptor A1 (Rattus norvegicus, UniProt P25099); test: Effective concentration for [35S]GTP-gamma-S, binding to adenosine A1 receptor in rat brain membranes; type: functional, cell membranes
T1 sequence (P25099 whole entry): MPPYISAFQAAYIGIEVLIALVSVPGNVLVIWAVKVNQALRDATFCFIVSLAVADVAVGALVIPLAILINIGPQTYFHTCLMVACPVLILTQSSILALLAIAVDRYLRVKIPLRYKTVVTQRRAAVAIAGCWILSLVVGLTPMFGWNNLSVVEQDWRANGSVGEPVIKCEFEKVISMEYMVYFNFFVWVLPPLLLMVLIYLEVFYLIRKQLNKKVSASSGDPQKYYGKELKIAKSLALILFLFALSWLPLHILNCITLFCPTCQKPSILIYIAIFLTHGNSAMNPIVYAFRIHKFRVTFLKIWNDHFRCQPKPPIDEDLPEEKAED
In short: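 Stimulation of [35S]GTPγS binding in rat brain membranes (same preparation as binding); nonspecific binding defined with 10 µM unlabeled GTPγS.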

Adenosine receptor A1 [2] = biological target: T1, Adenosine receptor A1; test: Binding affinity against adenosine A1 receptor using [3H]DPCPX in rat cortical membranes in the absence of GTP; type: cell membranes
In short: (§1)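 Rat cortical membranes, pre-incubated with 2 units/mL ADA at 37 °C before storage; protein by BCA. Nonspecific binding defined with 10 µM R-PIA. Line 1 run without GTP, line 2 with 1 mM GTP. Ki values are means of three independent experiments in duplicate unless otherwise noted.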

Adenosine receptor A1 [3] = biological target: T1, Adenosine receptor A1; test: Binding affinity against adenosine A1 receptor using [3H]DPCPX in rat cortical membranes in the presence of GTP.; type: cell membranes; in short: as §1
[4] = biological target: T2, Adenosine receptor A1 (Rattus norvegicus) (UniProt P25099); test: Intrinsic activity for maximum stimulation of [35S]GTP-gamma-S, binding to adenosine A1 receptor in rat brain membranes; type: functional, cell membranes
T2 sequence (whole entry): T1 sequence (P25099 whole entry)
In short: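 Rat brain membranes incubated with the agonist and [35S]GTPγS; nonspecific binding defined with 10 μM unlabelled GTPγS. Read-out is the maximal level of G protein activation by [35S]GTPγS binding, given ± SEM, with EC50 derived from the stimulation curves; n = 3-9.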

Adenosine receptor A2a = Adenosine receptor A2a (Rattus norvegicus, UniProt P30543); test: Binding affinity against Adenosine A2A receptor using [3H]-CGS- 21680 as the radioligand in rat striatal membranes; type: cell membranes, Striatum, Membrane
Chain of Adenosine receptor A2a (P30543 whole entry): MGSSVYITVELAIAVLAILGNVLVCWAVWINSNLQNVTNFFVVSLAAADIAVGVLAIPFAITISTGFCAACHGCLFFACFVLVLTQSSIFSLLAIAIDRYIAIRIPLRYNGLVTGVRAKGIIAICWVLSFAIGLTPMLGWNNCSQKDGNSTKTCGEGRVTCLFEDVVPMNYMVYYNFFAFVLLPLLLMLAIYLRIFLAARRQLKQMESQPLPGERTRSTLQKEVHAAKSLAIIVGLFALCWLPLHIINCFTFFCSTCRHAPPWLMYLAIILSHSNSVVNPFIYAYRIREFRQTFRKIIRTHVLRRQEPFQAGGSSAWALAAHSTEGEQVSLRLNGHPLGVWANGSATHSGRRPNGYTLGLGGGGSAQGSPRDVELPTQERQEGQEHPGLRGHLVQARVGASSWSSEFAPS

| Compound | EC50 (Adenosine receptor A1 [1]) [nM] | Ki (Adenosine receptor A1 [2]) [nM] | Ki (Adenosine receptor A1 [3]) [nM] | Activity [4] [%] | Ki (Adenosine receptor A2a) [µM] |
| --- | --- | --- | --- | --- | --- |
| CNC[C@H]1O[C@@H](n2cnc3c(NC4CCCC4)ncnc32)[C@H](O)[C@@H]1O | 1330 | 440 | 2600 | 96.4 | 45.5 |
| CCSC[C@H]1O[C@@H](n2cnc3c(NC4CCCC4)ncnc32)[C@H](O)[C@@H]1O | 127 | 45 | 130 | 65.6 | 19 |
| C[Se]C[C@H]1O[C@@H](n2cnc3c(NC4CCCC4)ncnc32)[C@H](O)[C@@H]1O | 225 | 76 | 166 | 50.3 | 11.3 |
| CCNC[C@H]1O[C@@H](n2cnc3c(NC4CCCC4)ncnc32)[C@H](O)[C@@H]1O | – | 2410 | 8560 | – | 42.5 |
| CSC[C@H]1O[C@@H](n2cnc3c(NC4CCCC4)ncnc32)[C@H](O)[C@@H]1O | 99 | 59 | 199 | 40.2 | 13.5 |
| O[C@@H]1[C@H](O)[C@@H](CCl)O[C@H]1n1cnc2c(NC3CCCC3)ncnc21 | 26 | 9.5 | 61.5 | 88 | 8.75 |
| CC(C)CSC[C@H]1O[C@@H](n2cnc3c(NC4CCCC4)ncnc32)[C@H](O)[C@@H]1O | 189 | 41 | 149 | 85.3 | 10.3 |
| OC[C@H]1O[C@@H](n2cnc3c(NC4CCCC4)ncnc32)[C@H](O)[C@@H]1O | – | – | – | 100 | – |
| CCCNC[C@H]1O[C@@H](n2cnc3c(NC4CCCC4)ncnc32)[C@H](O)[C@@H]1O | 13900 | 4640 | 14300 | 73 | 14.5 |
| CCCSC[C@H]1O[C@@H](n2cnc3c(NC4CCCC4)ncnc32)[C@H](O)[C@@H]1O | 384 | 76 | 222 | 84.1 | 18.8 |
